Activity calls are given as the source filed them.
Legend:
[1] = biological target: Genome polyprotein (dengue virus type 2) (UniProt P29990); test: Inhibition of DENV2 NS2B-NS3 protease expressed in Escherichia coli BL21 lambda(DE3) using FRET substrate preincubated with enzyme for 15 mins in presence of detergent CHAPS followed by substrate addition for 15 mins by fluorescence based analysis; conditions: time 30.0 min
[2] = Half life in Sprague-Dawley rat liver microsomes at 100 uM incubated for 60 mins in presence of NADPH by HPLC analysis; assay type: ADME, Microsome
How it was run: (§1)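 Rat liver microsomes; samples incubated 60 min at 37 °C, parent compound depletion monitored.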

[3] = Stability of the compound assessed as bovine pancreas trypsin-mediated parent compound depletion at 0.1 mg/ml incubated for 120 mins by HPLC analysis; assay type: ADME, Bos taurus; conditions: cattle; for metabolised at 2 h, 0.1 mg/ml: bovine pancreas trypsin, read-out: Drug degradation
How it was run: (§2)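 Compound incubated with α-chymotrypsin or bovine trypsin in buffer for 120 min at 37 °C; parent compound depletion monitored.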

[4] = Stability of the compound assessed as bovine pancreas alphachymotrypsin-mediated parent compound depletion at 0.1 mg/ml incubated for 120 mins by HPLC analysis; assay type: ADME, Bos taurus; conditions: cattle, bovine pancreas alpha-chymotrypsin, read-out: Drug degradation; how it was run: as §2
[5] = biological target: Genome polyprotein (dengue virus type 2) (UniProt P29990); test: Inhibition of NS2B-NS3 protease in DENV2proHeLa system assessed as inhibition of luciferase signal at 12.5 uM incubated for 24 hrs by luciferase reporter gene assay; assay type: cell-based; conditions: HeLa
How it was run: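 Stable DENV2proHeLa cells seeded at 2 × 10⁴/well and dosed immediately, then incubated 24 h at 37 °C. Cells lysed 15 min at room temperature. Luciferase read with coelenterazine (2.75 μM in PBS) injection, luminescence 5 s. Triplicates; percent inhibition calculated relative to untreated control; background from cell-free wells.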

Genome polyprotein [6] = biological target: T1, Genome polyprotein (dengue virus type 2, UniProt P29990); test: Inhibition of NS2B-NS3 protease in DENV2proHeLa system assessed as inhibition of luciferase signal incubated for 24 hrs by luciferase reporter gene assay; assay type: cell-based, HeLa
How it was run: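 HeLa cells stably carrying the reporter system, 2 × 10⁴ per well, given inhibitor at seeding and held 24 h at 37 °C. Cells lysed 15 min at room temperature. Luciferase read for 5 s after injecting coelenterazine (2.75 μM in PBS). Triplicate wells per concentration; percent inhibition taken against untreated cells. EC50/EC90 from 4-parameter dose-response fit, background from cell-free wells subtracted.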

[7] = Cytotoxicity against human HeLa cells assessed as reduction in cell viability incubated for 24 hrs by CellTiter-Blue assay; assay type: cell-based
How it was run: (§3)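 Viability by CellTiter-Blue in HeLa or Huh-7 cells exposed to compound dilutions. Plates run in parallel with the reporter assay (HeLa) or the virus titer assay (Huh-7).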

[8] = biological target: Prothrombin (Homo sapiens) (UniProt P00734); test: Inhibition of thrombin in human plasma using Boc-Val-Pro-Arg-AMC as substrate at 25 uM preincubated with enzyme for 15 mins followed by substrate addition and measured for 15 mins by fluorimetric assay; assay type: cell-free; conditions: time 30.0 min
Trypsin (Homo sapiens) = Trypsin (Homo sapiens) (UniProt P07477+P07478+P35030); test: Inhibition of trypsin (unknown origin) using Boc-Val-Pro-Arg-AMC as substrate at 50 uM preincubated with enzyme for 15 mins followed by substrate addition and measured for 15 mins by fluorimetric assay; assay type: protein assay; conditions: time 30.0 min
Genome polyprotein [9] = biological target: T1, Genome polyprotein; test: Competitive inhibition of DENV2 NS2B-NS3 protease expressed in Escherichia coli BL21 lambda(DE3) using FRET substrate preincubated with enzyme for 15 mins followed by varying concentrations of substrate addition for 15 mins by Cheng-Prusoff plot analysis
dengue virus type 2 [10] = test: Antiviral activity against DENV2 infected in human Huh7 cells assessed as reduction in virus titer in cell supernatant by measuring inhibition of plaque formation using VeroE6 cells at 12.5 uM preincubated with viral infected Huh7 cells for 48 hrs and measured following infection of VeroE6 cells with supernatants for 7 days by plaque assay based crystal violet staining analysis; assay type: functional; conditions: Huh-7, 216 h, time 9 day
How it was run: (§4)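 Huh-7 cells seeded at 1 × 10⁴/well and incubated overnight. Infected with DENV-2 at MOI 1 for 2 h, then medium changed and compound added. […] Pooled supernatants titred by plaque assay on VeroE6 cells: 10⁻¹ to 10⁻⁶ dilutions, 1 h infection, 7 days, formaldehyde fix, crystal violet.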

dengue virus type 2 [11] = test: Antiviral activity against DENV2 infected in human Huh7 cells assessed as reduction in virus titer in cell supernatant by measuring inhibition of plaque formation using VeroE6 cells preincubated with viral infected Huh7 cells for 48 hrs and measured following infection of VeroE6 cells with supernatants for 7 days by plaque assay based crystal violet staining analysis; assay type: functional, organism-based, Huh-7; conditions: for EC50: Huh-7; for EC90: Huh-7, 216 h, time 9 day; how it was run: as §4
Huh-7 [12] = test: Cytotoxicity against human Huh-7 cells assessed as reduction in cell viability at 12.5 uM incubated for 48 hrs by CellTiter-Blue assay; assay type: cell-based; conditions: huh-7, 48 h; how it was run: as §3
[13] = Passive membrane permeability of the compound in phosphate buffered saline assessed as concentration of the compound in acceptor plate at 200 uM incubated for 5 hrs by PAMPA assay based HPLC analysis; assay type: ADME
How it was run: (§5)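 Precoated trilayer PAMPA, 5 h incubation. Acceptor and donor concentrations measured after 5 h. Permeability and mass retention calculated by a literature method.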

[14] = Passive membrane permeability of the compound in phosphate buffered saline assessed as concentration of the compound in donor plate at 200 uM incubated for 5 hrs by PAMPA assay based HPLC analysis; assay type: ADME; how it was run: as §5
[15] = Passive membrane permeability of the compound in phosphate buffered saline at 200 uM incubated for 5 hrs by PAMPA assay based HPLC analysis; assay type: ADME; conditions: for Papp at 5 h, 200 µM: PAMPA, read-out: permeability; how it was run: as §5
[16] = Passive membrane permeability of the compound in phosphate buffered saline assessed as mass retention of the compound at 200 uM incubated for 5 hrs by PAMPA assay based HPLC analysis; assay type: ADME; how it was run: as §5
[17] = Metabolic stability in Sprague-Dawley rat liver microsomes at 100 uM incubated for 60 mins in presence of NADPH by HPLC analysis; assay type: ADME, Microsome; conditions: 1 h; how it was run: as §1
[18] = Stability of the compound assessed as bovine pancreas alphachymotrypsin-mediated parent compound depletion by measuring parent compound remaining at 0.1 mg/ml incubated for 120 mins by HPLC analysis; assay type: ADME, Bos taurus; conditions: cattle, bovine pancreas alpha-chymotrypsin, read-out: Stabilty; how it was run: as §2
[19] = biological target: Genome polyprotein (dengue virus type 2) (UniProt P29990); test: Competitive inhibition of DENV2 NS2B-NS3 protease expressed in Escherichia coli BL21 lambda(DE3) assessed as increase in Km without change in Vmax using FRET substrate preincubated with enzyme for 15 mins followed by substrate addition for 15 mins by Michaelis-Menten based analysis; conditions: time 30.0 min
Genome polyprotein [20] = biological target: T1, Genome polyprotein; test: Competitive inhibition of DENV2 NS2B-NS3 protease expressed in Escherichia coli BL21 lambda(DE3) using FRET substrate preincubated with enzyme for 15 mins followed by substrate addition for 15 mins by Michaelis-Menten based analysis
[21] = biological target: Genome polyprotein (West Nile virus) (UniProt P06935); test: Inhibition of WNV NS2B-NS3 protease expressed in Escherichia coli BL21 lambda(DE3) using FRET substrate preincubated with enzyme for 15 mins in presence of detergent CHAPS followed by substrate addition for 15 mins by fluorescence based analysis; conditions: time 30.0 min
Sequence of Genome polyprotein (West Nile virus) (P06935 whole entry): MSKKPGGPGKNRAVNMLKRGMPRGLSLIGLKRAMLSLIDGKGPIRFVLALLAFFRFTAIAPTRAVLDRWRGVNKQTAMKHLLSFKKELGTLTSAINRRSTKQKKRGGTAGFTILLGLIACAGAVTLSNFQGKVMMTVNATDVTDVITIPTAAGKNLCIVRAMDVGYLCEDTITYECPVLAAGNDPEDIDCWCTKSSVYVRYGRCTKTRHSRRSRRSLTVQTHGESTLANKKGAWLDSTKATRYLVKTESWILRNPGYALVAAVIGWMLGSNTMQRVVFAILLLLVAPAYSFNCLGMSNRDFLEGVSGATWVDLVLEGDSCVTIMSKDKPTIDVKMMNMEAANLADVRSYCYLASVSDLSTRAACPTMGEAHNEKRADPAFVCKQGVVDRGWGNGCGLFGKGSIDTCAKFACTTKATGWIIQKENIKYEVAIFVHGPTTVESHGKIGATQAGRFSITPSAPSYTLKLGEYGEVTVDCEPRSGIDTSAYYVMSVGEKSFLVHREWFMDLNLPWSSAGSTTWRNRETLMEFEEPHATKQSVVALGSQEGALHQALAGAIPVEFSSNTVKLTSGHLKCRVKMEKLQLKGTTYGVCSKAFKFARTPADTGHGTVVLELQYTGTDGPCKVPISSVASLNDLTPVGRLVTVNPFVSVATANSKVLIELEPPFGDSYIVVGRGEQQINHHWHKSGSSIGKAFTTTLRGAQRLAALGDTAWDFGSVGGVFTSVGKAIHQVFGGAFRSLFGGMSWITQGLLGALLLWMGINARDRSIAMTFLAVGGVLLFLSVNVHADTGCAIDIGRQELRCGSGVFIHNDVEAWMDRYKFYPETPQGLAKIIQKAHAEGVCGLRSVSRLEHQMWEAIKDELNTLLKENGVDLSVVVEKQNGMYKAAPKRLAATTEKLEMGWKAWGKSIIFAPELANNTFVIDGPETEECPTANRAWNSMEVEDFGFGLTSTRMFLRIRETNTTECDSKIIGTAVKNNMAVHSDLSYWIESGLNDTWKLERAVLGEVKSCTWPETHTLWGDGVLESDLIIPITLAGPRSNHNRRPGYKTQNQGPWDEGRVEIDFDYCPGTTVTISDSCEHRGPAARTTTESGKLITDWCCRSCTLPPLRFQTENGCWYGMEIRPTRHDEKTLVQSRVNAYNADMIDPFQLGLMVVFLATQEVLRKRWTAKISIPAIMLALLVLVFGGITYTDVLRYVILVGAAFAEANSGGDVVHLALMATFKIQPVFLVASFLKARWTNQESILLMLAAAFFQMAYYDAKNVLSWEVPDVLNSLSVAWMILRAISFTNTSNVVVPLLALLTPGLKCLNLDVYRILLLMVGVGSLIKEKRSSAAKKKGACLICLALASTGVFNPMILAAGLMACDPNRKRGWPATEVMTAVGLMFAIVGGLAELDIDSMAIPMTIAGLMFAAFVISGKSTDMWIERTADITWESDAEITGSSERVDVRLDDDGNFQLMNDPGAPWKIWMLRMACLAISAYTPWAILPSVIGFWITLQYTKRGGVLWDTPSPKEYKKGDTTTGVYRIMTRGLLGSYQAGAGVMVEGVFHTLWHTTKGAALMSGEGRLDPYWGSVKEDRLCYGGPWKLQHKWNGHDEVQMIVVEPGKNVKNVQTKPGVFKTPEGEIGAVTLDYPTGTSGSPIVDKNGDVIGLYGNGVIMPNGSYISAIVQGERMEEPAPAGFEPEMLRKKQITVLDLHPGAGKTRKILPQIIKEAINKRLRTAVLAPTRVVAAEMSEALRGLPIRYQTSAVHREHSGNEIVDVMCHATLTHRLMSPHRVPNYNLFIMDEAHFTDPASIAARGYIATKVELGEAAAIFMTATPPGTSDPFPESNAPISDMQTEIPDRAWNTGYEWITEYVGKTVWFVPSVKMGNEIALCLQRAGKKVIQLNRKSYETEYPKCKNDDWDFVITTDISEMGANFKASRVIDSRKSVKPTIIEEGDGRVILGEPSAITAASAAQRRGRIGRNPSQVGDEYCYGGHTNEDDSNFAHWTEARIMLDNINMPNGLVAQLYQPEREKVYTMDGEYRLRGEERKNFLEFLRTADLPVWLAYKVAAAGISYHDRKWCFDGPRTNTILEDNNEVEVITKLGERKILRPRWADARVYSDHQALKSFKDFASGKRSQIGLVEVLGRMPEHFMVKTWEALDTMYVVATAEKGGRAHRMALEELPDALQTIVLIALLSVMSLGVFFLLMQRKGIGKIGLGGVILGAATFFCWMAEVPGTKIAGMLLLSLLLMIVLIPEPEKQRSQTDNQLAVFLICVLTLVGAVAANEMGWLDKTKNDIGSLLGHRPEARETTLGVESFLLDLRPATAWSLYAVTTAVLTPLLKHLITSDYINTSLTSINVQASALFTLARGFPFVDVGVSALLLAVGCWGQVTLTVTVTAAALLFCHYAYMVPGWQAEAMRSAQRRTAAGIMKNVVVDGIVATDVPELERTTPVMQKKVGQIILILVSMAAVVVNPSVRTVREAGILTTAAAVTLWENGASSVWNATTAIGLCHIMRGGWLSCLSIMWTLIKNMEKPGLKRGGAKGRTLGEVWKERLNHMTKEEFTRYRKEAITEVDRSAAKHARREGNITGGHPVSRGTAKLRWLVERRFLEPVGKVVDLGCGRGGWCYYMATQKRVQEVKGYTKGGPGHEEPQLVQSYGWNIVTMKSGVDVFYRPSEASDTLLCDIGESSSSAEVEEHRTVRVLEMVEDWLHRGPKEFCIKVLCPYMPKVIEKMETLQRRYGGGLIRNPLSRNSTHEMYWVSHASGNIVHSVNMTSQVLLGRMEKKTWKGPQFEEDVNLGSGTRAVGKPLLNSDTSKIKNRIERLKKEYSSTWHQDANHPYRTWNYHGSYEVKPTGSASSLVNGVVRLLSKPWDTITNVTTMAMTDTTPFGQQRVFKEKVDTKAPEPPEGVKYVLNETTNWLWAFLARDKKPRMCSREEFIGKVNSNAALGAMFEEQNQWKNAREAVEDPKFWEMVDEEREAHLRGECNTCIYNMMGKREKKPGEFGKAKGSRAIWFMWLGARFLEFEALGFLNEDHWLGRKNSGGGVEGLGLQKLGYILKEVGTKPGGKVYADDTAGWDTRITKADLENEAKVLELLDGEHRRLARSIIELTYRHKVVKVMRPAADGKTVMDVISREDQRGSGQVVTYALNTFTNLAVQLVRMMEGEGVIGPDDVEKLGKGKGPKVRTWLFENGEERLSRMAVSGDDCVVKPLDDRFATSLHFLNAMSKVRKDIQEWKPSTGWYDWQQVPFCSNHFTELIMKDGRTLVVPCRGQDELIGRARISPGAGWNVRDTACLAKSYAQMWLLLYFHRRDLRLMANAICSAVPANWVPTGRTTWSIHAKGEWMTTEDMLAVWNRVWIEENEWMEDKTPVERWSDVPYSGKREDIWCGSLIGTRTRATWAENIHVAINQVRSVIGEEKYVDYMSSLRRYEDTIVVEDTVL

dengue virus type 2 [22] = test: Antiviral activity against DENV2 infected in human Huh7 cells assessed as reduction in virus titer in cell supernatant by measuring inhibition of plaque formation using VeroE6 cells at 10 uM preincubated with viral infected Huh7 cells for 48 hrs and measured following infection of VeroE6 cells with supernatants for 7 days by plaque assay based crystal violet staining analysis; assay type: functional; conditions: Huh-7, 216 h, time 9 day
Huh-7 [23] = test: Cytotoxicity against human Huh-7 cells assessed as reduction in cell viability at 10 uM incubated for 48 hrs by CellTiter-Blue assay; assay type: cell-based; conditions: huh-7, 48 h; how it was run: as §3

CCCCCC(=O)N[C@H](C(=O)NCc1ccc(NC(=N)N)cc1)c1ccc(OCc2ccccc2)cc1
inhibition [1]: Active
half-life at 100 µM [2]: 55 min
metabolised at 2 h, 0.1 mg/ml [3]: 25%
metabolised at 2 h, 0.1 mg/ml [4]: 40%

NC(=O)c1cccc(NC(=O)[C@@H](NC(=O)c2ccc(Oc3ccc(C(F)(F)F)cc3)cc2)c2ccc(OCc3ccccc3)cc2)c1
inhibition [5]: 76%
EC50 (Genome polyprotein [6]): 1.2 µM
CC50 at 24 h [7]: > 100 µM
inhibition [8]: inactive
inhibition (Trypsin (Homo sapiens)): inactive
Ki (Genome polyprotein [9]): 6.3 µM
inhibition [1]: Active
inhibition at 12.5 µM (dengue virus type 2 [10]): 100%
EC50 (dengue virus type 2 [11]): 0.24 µM
EC90 (dengue virus type 2 [11]): 4.8 µM
Activity (Huh-7 [12]): < 20%
Activity [13]: 6.9 µM
Activity [14]: 188 µM
Papp at 5 h, 200 µM [15]: 1.4 ×10⁻⁶ cm/s
Activity [16]: 3.7%
Stabilty [17]: Stable
metabolised at 2 h, 0.1 mg/ml [3]: 25%
remaining at 2 h, 0.1 mg/ml [18]: 70%

NC(=O)c1cccc(NC(=O)[C@@H](NC(=O)c2ccc(N3CCOCC3)cc2)c2ccc(OCc3ccccc3)cc2)c1
inhibition [5]: 79%
EC50 (Genome polyprotein [6]): 2.2 µM
CC50 at 24 h [7]: > 100 µM
inhibition [8]: inactive
inhibition (Trypsin (Homo sapiens)): inactive
inhibition [1]: Active
inhibition at 12.5 µM (dengue virus type 2 [10]): 96%
EC50 (dengue virus type 2 [11]): 0.85 µM
EC90 (dengue virus type 2 [11]): 15 µM
Activity (Huh-7 [12]): < 20%
Activity [13]: 8.1 µM
Activity [14]: 181 µM
Papp at 5 h, 200 µM [15]: 1.7 ×10⁻⁶ cm/s
Activity [16]: 7.1%
half-life at 100 µM [2]: 27 min
Stabilty ([3]; isolated protein, 2 h): Unstable
metabolised at 2 h, 0.1 mg/ml [4]: 40%

NC(=O)c1cccc(NC(=O)[C@@H](NC(=O)c2ccc(-c3ccc(Cl)cc3)cc2)c2ccc(OCc3ccccc3)cc2)c1
inhibition [5]: 78%
EC50 (Genome polyprotein [6]): 1.2 µM
CC50 at 24 h [7]: > 25 µM
inhibition [8]: inactive
inhibition (Trypsin (Homo sapiens)): inactive
Ki (Genome polyprotein [9]): 6.9 µM
inhibition [19]: Active
Ki (Genome polyprotein [20]): 4.1 µM
inhibition [1]: Active
inhibition [21]: Active
inhibition at 12.5 µM (dengue virus type 2 [10]): 100%
EC50 (dengue virus type 2 [11]): 1.6 µM
EC90 (dengue virus type 2 [11]): 4.7 µM
Activity (Huh-7 [12]): < 20%
Activity [13]: 3.7 µM
Activity [14]: 187 µM
Papp at 5 h, 200 µM [15]: 0.7 ×10⁻⁶ cm/s
Activity [16]: 5.5%
Stabilty [17]: Stable
metabolised at 2 h, 0.1 mg/ml [3]: 25%
remaining at 2 h, 0.1 mg/ml [18]: 70%

CCCCCC(=O)N[C@H](C(=O)NCc1ccc(C(N)=O)cc1)c1ccc(OCc2ccccc2)cc1
inhibition [5]: 66%
EC50 (Genome polyprotein [6]): 6.3 µM
CC50 at 24 h [7]: > 100 µM
inhibition [8]: inactive
inhibition (Trypsin (Homo sapiens)): inactive
inhibition at 10 µM (dengue virus type 2 [22]): 34%
permeability ([15]; pampa, 5 h, 200 µM): Impermeable
Activity (Huh-7 [23]): < 20%

— ChEMBL document CHEMBL4811254, “Beyond Basicity: Discovery of Nonbasic DENV-2 Protease Inhibitors with Potent Activity in Cell Culture” (J Med Chem, 2021)
